# Calls of active or inactive are those of the source. The rule behind the calls is not given here.
# Legend:
# [1] = test system: Mus musculus; assay: Reduction of serotonin level in mouse blood at 100 mg/kg, ip bid for 8 days; type: functional; set-up: scale not given: the % may be the effect or the level left; conditions: route intraperitoneal
# [2] = test system: Mus musculus; assay: Reduction of serotonin level in mouse duodenum at 100 mg/kg, ip bid for 5 days; type: functional; set-up: scale not given: the % may be the effect or the level left; conditions: route intraperitoneal
# Summary of the method: (§1)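 Mice were dosed at 100 mg/kg twice daily (200 mg/kg/day) for five days, by intraperitoneal injection or oral gavage. 5-HT levels were then measured in blood and intestine (duodenum) and reported as percent decrease.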
# [3] = organism: Mus musculus; assay: Reduction of serotonin level in mouse brain; type: functional, organism-based
# [4] = test system: Mus musculus; assay: Reduction of serotonin level in mouse duodenum at 100 mg/kg, po bid for 5 days; type: functional; set-up: scale not given: the % may be the effect or the level left; summary of the method: as §1
# [5] = Plasma clearance in C57 albino mouse at 1 mg/kg, iv; type: ADME, organism-based; set-up: dose 1 mg/kg, route intravenous
# Summary of the method: (§2)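 Male C57-albino mice were used in two groups. One group received a single 1 mg/kg intravenous injection and the other a 10 mg/kg oral gavage dose. Plasma levels gave clearance and Vss (iv), and Cmax, AUC and oral bioavailability (po).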
# [6] = test system: Mus musculus; assay: Reduction of serotonin level in mouse blood at 100 mg/kg, ip bid for 5 days; type: functional; set-up: scale not given: the % may be the effect or the level left; conditions: route intraperitoneal; summary of the method: as §1
# [7] = Cmax in C57 albino mouse at 10 mg/kg, po; type: ADME, organism-based; set-up: dose 10 mg/kg, route oral; conditions: in vivo; summary of the method: as §2
# [8] = test system: Mus musculus; assay: AUC in C57 albino mouse at 10 mg/kg, po; type: ADME, organism-based, Plasma; set-up: dose 10 mg/kg, route oral; conditions: in vivo; summary of the method: as §2
# [9] = Volume of distribution at steady state in C57 albino mouse at 1 mg/kg, iv; type: ADME, organism-based; set-up: dose 1 mg/kg, route intravenous; conditions: in vivo, read-out: Vdss; summary of the method: as §2
# [10] = test system: Mus musculus; assay: Reduction of serotonin level in mouse duodenum at 100 mg/kg, ip bid for 8 days; type: functional; set-up: scale not given: the % may be the effect or the level left; conditions: route intraperitoneal
# [11] = test system: Mus musculus; assay: Reduction of serotonin level in mouse blood at 100 mg/kg, po bid for 5 days; type: functional; set-up: scale not given: the % may be the effect or the level left; summary of the method: as §1
# [12] = Oral bioavailability in C57 albino mouse at 10 mg/kg; type: ADME, organism-based; conditions: in vivo; summary of the method: as §2
# [13] = test system: RBL-2H3; assay: Inhibition of serotonin biosynthesis in rat RBL2H3 cells after 3 days; type: functional, cell-based; conditions: RBL-2H3, 72 h
# Summary of the method: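 Serotonin biosynthesis was measured in rat mastocytoma RBL-2H3 cells. EC50 was taken from inhibition of that biosynthesis.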
# [14] = biological target: T1, Tryptophan 5-hydroxylase 1 (Homo sapiens, UniProt P17752); assay: Inhibition of human recombinant TPH1 by continuous fluorescence assay
# T1 sequence (P17752 whole entry): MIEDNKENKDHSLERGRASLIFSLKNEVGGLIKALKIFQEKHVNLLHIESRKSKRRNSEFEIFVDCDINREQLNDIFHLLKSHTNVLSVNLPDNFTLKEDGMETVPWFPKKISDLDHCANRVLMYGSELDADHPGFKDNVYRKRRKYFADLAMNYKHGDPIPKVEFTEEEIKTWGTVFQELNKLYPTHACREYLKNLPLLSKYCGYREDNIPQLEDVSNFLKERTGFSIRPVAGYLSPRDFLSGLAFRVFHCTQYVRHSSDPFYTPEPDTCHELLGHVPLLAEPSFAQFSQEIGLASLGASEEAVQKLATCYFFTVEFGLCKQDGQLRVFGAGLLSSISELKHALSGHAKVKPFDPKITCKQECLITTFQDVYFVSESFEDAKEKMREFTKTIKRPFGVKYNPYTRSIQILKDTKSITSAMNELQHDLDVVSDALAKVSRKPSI
# Summary of the method: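 Purified recombinant human TPH1 was tested in a continuous fluorescence assay. IC50 was taken from inhibition of enzyme activity.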
compound,measurement,setting,value
C[C@@H](Nc1nc(N)nc(-c2ccc(C[C@H](N)C(=O)O)cc2)n1)c1ccc2ccccc2c1,Activity,[1],50%
same,Activity,[2],37%
same,Activity,[3],inactive
same,Activity,[4],38%
same,clearance,[5],8.33 mL/min/kg
same,Activity,[6],26%
same,Cmax,[7],500 nM
same,AUC,[8],1.6 µM·h
same,Vd,[9],0.5 L/kg
same,Activity,[10],57%
same,Activity,[11],17%
same,bioavailability,[12],5%
same,EC50,[13],300 nM
Nc1nc(NCc2ccc(Oc3ccccc3)cc2)nc(-c2ccc(C[C@H](N)C(=O)O)cc2)n1,IC50,[14],150 nM
same,EC50,[13],3400 nM
Cc1ccc(CNc2nc(N)nc(-c3ccc(C[C@H](N)C(=O)O)cc3)n2)cc1C,IC50,[14],100 nM
same,EC50,[13],> 11000 nM
CC(Nc1nc(N)nc(-c2ccc(C[C@H](N)C(=O)O)cc2)n1)c1ccc(-c2ccccc2)cc1 (stereo not given in full),IC50,[14],24 nM
same,EC50,[13],2500 nM
Nc1nc(NCc2ccccc2)nc(-c2ccc(C[C@H](N)C(=O)O)cc2)n1,IC50,[14],500 nM
same,EC50,[13],> 11000 nM
C[C@H](Nc1nc(N)nc(-c2ccc(C[C@H](N)C(=O)O)cc2)n1)c1ccc2ccccc2c1,IC50,[14],44 nM
same,EC50,[13],2800 nM
Nc1nc(NCC2CCCCC2)nc(-c2ccc(C[C@H](N)C(=O)O)cc2)n1,IC50,[14],120 nM
same,EC50,[13],> 11000 nM
Nc1nc(NCc2cccc(-c3ccccc3)c2)nc(-c2ccc(C[C@H](N)C(=O)O)cc2)n1,IC50,[14],38 nM
same,EC50,[13],1400 nM
N[C@@H](Cc1ccc(-c2nc(NCc3ccc4ccccc4c3)nc(N3CCOCC3)n2)cc1)C(=O)O,IC50,[14],15600 nM
same,EC50,[13],> 40000 nM
C[C@H](c1ccc2ccccc2c1)N(C)c1nc(N)nc(-c2ccc(C[C@H](N)C(=O)O)cc2)n1,IC50,[14],50 nM
same,EC50,[13],480 nM
CC(Nc1nc(N)nc(-c2ccc(C[C@H](N)C(=O)O)cc2)n1)C12CC3CC(CC(C3)C1)C2 (stereo not given in full),IC50,[14],19 nM
same,EC50,[13],820 nM
Nc1nc(NCc2ccc(-c3ccc(C(F)(F)F)cc3)cc2)nc(-c2ccc(C[C@H](N)C(=O)O)cc2)n1,IC50,[14],160 nM
same,EC50,[13],4100 nM
CCC(Nc1nc(N)nc(-c2ccc(C[C@H](N)C(=O)O)cc2)n1)c1ccc2ccccc2c1 (stereo not given in full),IC50,[14],150 nM
same,EC50,[13],2300 nM
CNc1nc(N[C@H](C)c2ccc3ccccc3c2)nc(-c2ccc(C[C@H](N)C(=O)O)cc2)n1,IC50,[14],610 nM
same,EC50,[13],10200 nM
Nc1nc(NCc2ccccc2-c2ccccc2)nc(-c2ccc(C[C@H](N)C(=O)O)cc2)n1,IC50,[14],7 nM
same,EC50,[13],2200 nM
CC(Nc1ncnc(-c2ccc(C[C@H](N)C(=O)O)cc2)n1)c1ccc2ccccc2c1 (stereo not given in full),IC50,[14],190 nM
same,EC50,[13],16200 nM
Nc1nc(NCc2ccc(-c3ccccc3)cc2)nc(-c2ccc(C[C@H](N)C(=O)O)cc2)n1,IC50,[14],60 nM
same,EC50,[13],1800 nM
CC(C)CC(Nc1nc(N)nc(-c2ccc(C[C@H](N)C(=O)O)cc2)n1)c1ccc2ccccc2c1 (stereo not given in full),IC50,[14],120 nM
same,EC50,[13],> 11000 nM
Nc1nc(NCc2ccc(C(F)(F)F)cc2)nc(-c2ccc(C[C@H](N)C(=O)O)cc2)n1,IC50,[14],120 nM
same,EC50,[13],36000 nM
CC(C)C(Nc1nc(N)nc(-c2ccc(C[C@H](N)C(=O)O)cc2)n1)c1ccc2ccccc2c1 (stereo not given in full),IC50,[14],250 nM
same,EC50,[13],5700 nM
Nc1nc(OC(c2ccc3ccccc3c2)C(F)(F)F)nc(-c2ccc(C[C@H](N)C(=O)O)cc2)n1 (stereo not given in full),IC50,[14],320 nM
same,EC50,[13],9600 nM
Cc1ccc(-c2ccc(CNc3nc(N)nc(-c4ccc(C[C@H](N)C(=O)O)cc4)n3)cc2)cc1,IC50,[14],14 nM
same,EC50,[13],2300 nM
Nc1nc(NC(c2ccc3ccccc3c2)C(F)(F)F)nc(-c2ccc(C[C@H](N)C(=O)O)cc2)n1 (stereo not given in full),IC50,[14],330 nM
same,EC50,[13],6300 nM
CC(C)(Nc1nc(N)nc(-c2ccc(C[C@H](N)C(=O)O)cc2)n1)c1ccc2ccccc2c1,IC50,[14],55 nM
same,EC50,[13],1700 nM
Nc1nc(NCc2ccc3ccccc3c2)nc(-c2ccc(C[C@H](N)C(=O)O)cc2)n1,EC50,[13],2100 nM
